# In ChEMBL document CHEMBL1156933, “Studies of benzothiophene template as potent factor IXa (FIXa) inhibitors in thrombosis” (J Med Chem, 2010):
# pKi: −log10 of the molar value.
# How the values were obtained:
# Coagulation factor X = Coagulation factor X (Homo sapiens, UniProt P00742); test: Inhibition of factor 10 by amidolytic assay
# How it was run: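 Done by a previously published literature method. IC50 values are the mean of at least three experiments, with variation among results under 10%.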
# Coagulation factor IX = Coagulation factor IX (Homo sapiens, UniProt P00740); test: Inhibition of human recombinant factor 9a by amidolytic assay
# Chain of Coagulation factor IX (P00740 47-191 limits assumed): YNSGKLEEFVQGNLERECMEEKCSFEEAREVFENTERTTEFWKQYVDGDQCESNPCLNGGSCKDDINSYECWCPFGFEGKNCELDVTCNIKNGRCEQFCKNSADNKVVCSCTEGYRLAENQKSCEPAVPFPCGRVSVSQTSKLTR
# Chain of Coagulation factor IX (P00740 227-461 limits assumed): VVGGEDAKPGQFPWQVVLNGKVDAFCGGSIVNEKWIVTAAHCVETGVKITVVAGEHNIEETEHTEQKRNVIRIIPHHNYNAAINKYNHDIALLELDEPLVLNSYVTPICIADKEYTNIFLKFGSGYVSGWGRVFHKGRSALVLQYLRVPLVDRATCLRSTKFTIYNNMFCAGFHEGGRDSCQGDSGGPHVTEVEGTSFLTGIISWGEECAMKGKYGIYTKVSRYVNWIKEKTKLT
# Chain of Coagulation factor X (P00742 41-179 limits assumed): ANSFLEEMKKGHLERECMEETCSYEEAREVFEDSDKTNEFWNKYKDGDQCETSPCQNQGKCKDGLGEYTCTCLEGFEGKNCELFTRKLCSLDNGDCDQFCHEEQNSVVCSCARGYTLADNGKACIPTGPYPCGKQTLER
# Chain of Coagulation factor X (P00742 235-488 limits assumed): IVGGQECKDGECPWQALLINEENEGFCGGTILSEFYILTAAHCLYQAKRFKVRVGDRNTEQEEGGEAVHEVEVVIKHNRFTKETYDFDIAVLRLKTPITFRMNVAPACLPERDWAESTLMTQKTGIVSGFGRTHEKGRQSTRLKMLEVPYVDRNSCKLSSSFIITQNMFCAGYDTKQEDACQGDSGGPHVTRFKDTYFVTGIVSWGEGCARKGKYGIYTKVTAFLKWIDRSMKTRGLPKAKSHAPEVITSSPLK
Compound,pKi (Coagulation factor X),pKi (Coagulation factor IX)
COc1ccc(-c2ccc3sc(C(=N)N)cc3c2)cc1OC,4.92,5.23
CCOC(=O)COc1cccc2sc(C(=N)N)cc12,–,4.92
CC(Oc1ccc2cc(C(=N)N)sc2c1)c1ccc(F)cc1 (stereo unspecified),–,4.95
N=C(N)c1cc2c(OCc3ccccc3)cccc2s1,5.22,5.82
N=C(N)c1cc2c(-c3ccccc3)cccc2s1,–,5.80
N=C(N)c1cc2ccc(OCc3cccs3)cc2s1,5.94,6.46
Cc1ccc(COc2ccc3cc(C(=N)N)sc3c2)cc1,5.10,6.05
N=C(N)c1cc2ccc(OCc3ccc(F)c(F)c3)cc2s1,5.24,6.35
N=C(N)c1cc2c(OCc3nc4ccccc4s3)cccc2s1,5.59,6.10
N=C(N)c1cc2cc(-c3ccccc3)ccc2s1,–,5.10
CCOC(=O)COc1ccc2cc(C(=N)N)sc2c1,6.22,5.42
COc1ccc(-c2ccc3cc(C(=N)N)sc3c2)cc1OC,–,4.62
N=C(N)c1cc2ccc(OCc3ccccc3Cl)cc2s1,–,5.14
N=C(N)c1cc2ccc(OCCc3ccccc3)cc2s1,–,4.67
COc1ccccc1COc1ccc2cc(C(=N)N)sc2c1,–,4.57
COC(=O)c1ccc(COc2ccc3cc(C(=N)N)sc3c2)cc1,–,4.95
N=C(N)c1cc2ccc(OCc3cccnc3)cc2s1,5.47,5.98
N=C(N)c1cc2c(I)cccc2s1,4.66,6.02
N=C(N)c1cc2ccc(OCc3ccc(Cl)cc3)cc2s1,5.54,6.35
COC(=O)CC(Oc1ccc2cc(C(=N)N)sc2c1)c1ccc(Cl)cc1 (stereo unspecified),7.48,7.55
